Results: ChEMBL document CHEMBL3616437, “Thiazole compounds with activity against Cryptococcus gattii and Cryptococcus neoformans in vitro” (Eur J Med Chem, 2015)

How the values were obtained:
Cryptococcus neoformans [1] = test: Antifungal activity against Cryptococcus neoformans CN31 assessed as reduction in cell viability at 1.9 uM after 6 to 72 hrs by MTT assay; format: functional
Cryptococcus neoformans [2] = test: Antifungal activity against Cryptococcus neoformans 5396 assessed as reduction in cell viability at 1.9 uM after 6 to 72 hrs by MTT assay; format: functional
Cryptococcus neoformans [3] = test: Antifungal activity against Cryptococcus neoformans F10 assessed as reduction in cell viability at 1.9 uM after 6 to 72 hrs by MTT assay; format: functional
Cryptococcus neoformans [4] = test: Antifungal activity against Cryptococcus neoformans VM-MCMMPI assessed as reduction in cell viability at 1.9 uM after 6 to 72 hrs by MTT assay; format: functional
Cryptococcus neoformans [5] = test: Antifungal activity against Cryptococcus neoformans 27JF assessed as reduction in cell viability at 1.9 uM after 6 to 72 hrs by MTT assay; format: functional
[6] = test system: Cryptococcus gattii species complex; test: Antifungal activity against Cryptococcus gattii L28/02 assessed as reduction in cell viability at 0.12 uM after 6 to 72 hrs by MTT assay; format: functional, Cryptococcus bacillisporus
[7] = test system: Cryptococcus gattii species complex; test: Antifungal activity against Cryptococcus gattii 547/OTTI-97-PI-10 assessed as reduction in cell viability at 0.12 uM after 6 to 72 hrs by MTT assay; format: functional, Cryptococcus bacillisporus
[8] = test system: Cryptococcus gattii species complex; test: Antifungal activity against Cryptococcus gattii 196L/03 assessed as reduction in cell viability at 0.12 uM after 6 to 72 hrs by MTT assay; format: functional, Cryptococcus bacillisporus
[9] = test system: Cryptococcus gattii species complex; test: Antifungal activity against Cryptococcus gattii L27/01 assessed as reduction in cell viability at 0.12 uM after 6 to 72 hrs by MTT assay; format: functional, Cryptococcus bacillisporus
[10] = test system: Cryptococcus gattii species complex; test: Antifungal activity against Cryptococcus gattii L24/01 assessed as reduction in cell viability at 0.12 uM after 6 to 72 hrs by MTT assay; format: functional, Cryptococcus bacillisporus
[11] = test system: Cryptococcus gattii species complex; test: Antifungal activity against Cryptococcus gattii LMM818 assessed as reduction in cell viability at 0.12 uM after 6 to 72 hrs by MTT assay; format: functional, Cryptococcus bacillisporus
[12] = test system: Cryptococcus gattii species complex; test: Antifungal activity against Cryptococcus gattii 1913ER assessed as reduction in cell viability at 0.12 uM after 6 to 72 hrs by MTT assay; format: functional, Cryptococcus bacillisporus
Cryptococcus neoformans [13] = test: Antifungal activity against Cryptococcus neoformans ATCC 62066 assessed as reduction in cell viability at 0.12 uM after 6 to 72 hrs by MTT assay; format: functional
Cryptococcus neoformans [14] = test: Antifungal activity against Cryptococcus neoformans CN31 assessed as reduction in cell viability at 0.12 uM after 6 to 72 hrs by MTT assay; format: functional
Cryptococcus neoformans [15] = test: Antifungal activity against Cryptococcus neoformans 96806 assessed as reduction in cell viability at 0.12 uM after 6 to 72 hrs by MTT assay; format: functional
Cryptococcus neoformans [16] = test: Antifungal activity against Cryptococcus neoformans 5396 assessed as reduction in cell viability at 0.12 uM after 6 to 72 hrs by MTT assay; format: functional
Cryptococcus neoformans [17] = test: Antifungal activity against Cryptococcus neoformans F10 assessed as reduction in cell viability at 0.12 uM after 6 to 72 hrs by MTT assay; format: functional
Cryptococcus neoformans [18] = test: Antifungal activity against Cryptococcus neoformans 28JF assessed as reduction in cell viability at 0.12 uM after 6 to 72 hrs by MTT assay; format: functional
Cryptococcus neoformans [19] = test: Antifungal activity against Cryptococcus neoformans VM-MCMMPI assessed as reduction in cell viability at 0.12 uM after 6 to 72 hrs by MTT assay; format: functional
Cryptococcus neoformans [20] = test: Antifungal activity against Cryptococcus neoformans WP assessed as reduction in cell viability at 0.12 uM after 6 to 72 hrs by MTT assay; format: functional
[21] = test system: Cryptococcus gattii species complex; test: Antifungal activity against Cryptococcus gattii ATCC 24065 assessed as reduction in cell viability at 0.12 uM after 6 to 72 hrs by MTT assay
Cryptococcus neoformans [22] = test: Antifungal activity against Cryptococcus neoformans ATCC 24067 assessed as reduction in cell viability at 0.9 uM after 6 to 72 hrs by MTT assay; format: functional
Cryptococcus neoformans [23] = test: Antifungal activity against Cryptococcus neoformans ATCC 62066 assessed as reduction in cell viability at 0.9 uM after 6 to 72 hrs by MTT assay; format: functional
Cryptococcus neoformans [24] = test: Antifungal activity against Cryptococcus neoformans F10 assessed as reduction in cell viability at 0.9 uM after 6 to 72 hrs by MTT assay; format: functional
Cryptococcus neoformans [25] = test: Antifungal activity against Cryptococcus neoformans 28JF assessed as reduction in cell viability at 0.9 uM after 6 to 72 hrs by MTT assay; format: functional
Cryptococcus neoformans [26] = test: Antifungal activity against Cryptococcus neoformans 27JF assessed as reduction in cell viability at 0.9 uM after 6 to 72 hrs by MTT assay; format: functional
[27] = test system: Cryptococcus gattii species complex; test: Post-antifungal activity against Cryptococcus gattii L27/01 assessed as organism required time to achieve cell population of 10^4 cells/ml at 0.45 uM treated for 1 hr by MTT assay in presence of 0.11 uM amphotericin B; format: functional, Cryptococcus bacillisporus
Cryptococcus neoformans [28] = test: Post-antifungal activity against Cryptococcus neoformans CN31 assessed as organism required time to achieve cell population of 10^4 cells/ml at 0.9 uM treated for 1 hr by MTT assay; format: functional
Cryptococcus neoformans [29] = test: Post-antifungal activity against Cryptococcus neoformans CN31 assessed as organism required time to achieve cell population of 10^4 cells/ml at 0.9 uM treated for 1 hr by MTT assay in presence of 0.05 uM amphotericin B; format: functional
[30] = test system: Cryptococcus gattii species complex; test: Antifungal activity against Cryptococcus gattii 23/10993 assessed as reduction in cell viability at 26 uM after 6 to 72 hrs by MTT assay; format: functional, Cryptococcus bacillisporus
In short: (§1)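 Time-kill setup: colonies from two 48 h, 35°C SDA passages were suspended in saline to 70% transmittance at 530 nm. They were then diluted to 1-5 x10^3 cells/mL in RPMI with L-glutamine buffered to pH 7.0 with 0.165 M MOPS. Plates were incubated at 35°C for 0-72 h, then MTT (5.0 mg/mL) was added for 3 h. After isopropanol, absorbance was read at 490 nm. Drug-free controls were included, results were confirmed by SDA colony counts, and assays were run in triplicate.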

[31] = test system: Cryptococcus gattii species complex; test: Antifungal activity against Cryptococcus gattii L28/02 assessed as reduction in cell viability at 26 uM after 6 to 72 hrs by MTT assay; format: functional, Cryptococcus bacillisporus; in short: as §1
[32] = test system: Cryptococcus gattii species complex; test: Antifungal activity against Cryptococcus gattii 135L/03 assessed as reduction in cell viability at 26 uM after 6 to 72 hrs by MTT assay; format: functional, Cryptococcus bacillisporus; in short: as §1
Cryptococcus neoformans [33] = test: Antifungal activity against Cryptococcus neoformans ATCC 24067 assessed as reduction in cell viability at 26 uM after 6 to 72 hrs by MTT assay; format: functional; in short: as §1
Cryptococcus neoformans [34] = test: Antifungal activity against Cryptococcus neoformans ATCC 28957 assessed as reduction in cell viability at 26 uM after 6 to 72 hrs by MTT assay; format: functional; in short: as §1
Cryptococcus neoformans [35] = test: Antifungal activity against Cryptococcus neoformans F10 assessed as reduction in cell viability at 26 uM after 6 to 72 hrs by MTT assay; format: functional; in short: as §1
Cryptococcus neoformans [36] = test: Antifungal activity against Cryptococcus neoformans 28JF assessed as reduction in cell viability at 26 uM after 6 to 72 hrs by MTT assay; format: functional; in short: as §1
Cryptococcus neoformans [37] = test: Antifungal activity against Cryptococcus neoformans VM-MCMMPI assessed as reduction in cell viability at 26 uM after 6 to 72 hrs by MTT assay; format: functional; in short: as §1

`C(=N\Nc1nc(-c2ccccc2)cs1)/C1CCCCC1` showed an Activity (Cryptococcus neoformans [1]) of 90%, an Activity (Cryptococcus neoformans [2]) of 90% and an Activity (Cryptococcus neoformans [3]) of 90%. For the same compound, the Activity (Cryptococcus neoformans [4]) was 90% and the Activity (Cryptococcus neoformans [5]) was 90%.

`C[C@@H]1[C@H](O)[C@@H](C)/C=C/C=C/C=C/C=C/C=C/C=C/C=C/[C@H](O[C@@H]2O[C@H](C)[C@@H](O)[C@H](N)[C@@H]2O)C[C@@H]2O[C@](O)(C[C@@H](O)C[C@@H](O)[C@H](O)CC[C@@H](O)C[C@@H](O)CC(=O)O[C@H]1C)C[C@H](O)[C@H]2C(=O)O` [AMPHOTERICIN B] showed an Activity [6] of 90%, an Activity [7] of 90% and an Activity [8] of 90%. It also gave an Activity [9] of 90%, an Activity [10] of 90% and an Activity [11] of 90%. For the same compound, the Activity [12] was 90%, the Activity (Cryptococcus neoformans [13]) was 90% and the Activity (Cryptococcus neoformans [14]) was 90%. The Activity (Cryptococcus neoformans [15]) was 90%, the Activity (Cryptococcus neoformans [16]) was 90% and the Activity (Cryptococcus neoformans [17]) was 90%. For the same compound, the Activity (Cryptococcus neoformans [18]) was 90%, the Activity (Cryptococcus neoformans [19]) was 90% and the Activity (Cryptococcus neoformans [20]) was 90%. The Activity [21] was 90%.

`COc1ccc(-c2csc(N/N=C(\C)CCO)n2)cc1` gave an Activity (Cryptococcus neoformans [22]) of 90%, an Activity (Cryptococcus neoformans [23]) of 90% and an Activity (Cryptococcus neoformans [24]) of 90%. The Activity (Cryptococcus neoformans [25]) was 90%, the Activity (Cryptococcus neoformans [26]) was 90% and the Time [27] was 2.15 h. The Time (Cryptococcus neoformans [28]) was 2.8 h and the Time (Cryptococcus neoformans [29]) was 2.1 h.

`OC(Cn1cncn1)(Cn1cncn1)c1ccc(F)cc1F` [FLUCONAZOLE] showed an Activity [30] of 80%, an Activity [31] of 80% and an Activity [32] of 80%. It also gave an Activity (Cryptococcus neoformans [33]) of 80%, an Activity (Cryptococcus neoformans [34]) of 80% and an Activity (Cryptococcus neoformans [35]) of 80%. For the same compound, the Activity (Cryptococcus neoformans [36]) was 80% and the Activity (Cryptococcus neoformans [37]) was 80%.
